Activity calls are given as the source filed them. The rule behind the calls is not given here.
How the values were obtained:
[1] = biological target: T1, Hemoglobin HbA (Homo sapiens) (UniProt P69905+P68871); test: Binding affinity to hemoglobin in whole blood (unknown origin) at 2 mM incubated for 24 hrs; format: tissue-based
Outline: (§1)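 Normal whole blood was incubated with 2 mM compound at 37 °C for up to 24 h. Aliquots taken at 1, 2, 4, 8 and 24 h were assessed by oxygen equilibrium curves, with DMSO as vehicle control.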

[2] = biological target: T1, Hemoglobin HbA (Homo sapiens); test: Binding affinity to hemoglobin in whole blood (unknown origin) at 1 mM incubated for 2 hrs relative to control; format: tissue-based
Outline: (§2)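 Normal human whole blood at 20% hematocrit was incubated with compound (1 mM and 2 mM final) for 2 h at 37 °C. Hb–O2 affinity was then measured from oxygen equilibrium curves. Runs were done at least in triplicate.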

[3] = Drug reactivity against cysteine in PBS buffer assessed as assessed as cysteine-compound adduct formation at 2 mM incubated for 3 hrs by UPLC-MS analysis relative to control
[4] = biological target: T1, Hemoglobin HbA (Homo sapiens); test: Binding affinity to hemoglobin in whole blood (unknown origin) incubated for 2 hrs; format: tissue-based; outline: as §2
[5] = biological target: T1, Hemoglobin HbA (Homo sapiens); test: Drug reactivity against betacys93 in hemoglobin (unknown origin) assessed as betacys93-compound adduct formation at 2 mM incubated for 16 hrs by UPLC-MS analysis relative to control; format: protein-complex assay; details: in the assay text read “by DTNB disulfide exchange assay” for “by UPLC-MS analysis”
Outline: (§3)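 Hb (50 µM in PBS) was reacted with 2 mM compound (final) at room temperature for 2 h or 16 h. Hb was recovered by centrifugation and 10 kDa ultrafiltration, then washed. Samples were incubated in 0.1 M potassium phosphate pH 8.0 with DTNB for 1 h at 25 °C. Hb content was taken from A576 and free thiol from 2-nitrobenzoate at A412 (ε 14 150 M-1 cm-1). Values are the mean of quadruplicates ± SD. % adduct = 100 − available SH from two βCys93.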

[6] = Drug reactivity against cysteine in PBS buffer at 2 mM incubated for 3 hrs by UPLC-MS analysis relative to control
[7] = biological target: T1, Hemoglobin HbA (Homo sapiens); test: Drug reactivity against betacys93 in hemoglobin (unknown origin) assessed as betacys93-compound adduct formation at 2 mM incubated for 2 hrs by UPLC-MS analysis relative to control; format: protein-complex assay; details: in the assay text read “by DTNB disulfide exchange assay” for “by UPLC-MS analysis”; outline: as §3
[8] = system: Erythrocyte; test: Anti-sickling activity in RBC derived from patient homozygous SS at 2 mM […] by microscopic analysis relative to control; format: functional, Homo sapiens
[9] = biological target: T1, Hemoglobin HbA (Homo sapiens); test: Drug reactivity against betacys93 in hemoglobin (unknown origin) assessed as free SH in betacys93 at 2 mM incubated for 16 hrs by UPLC-MS analysis relative to control; format: protein-complex assay; details: in the assay text read “by DTNB disulfide exchange assay” for “by UPLC-MS analysis”; outline: as §3
[10] = biological target: T1, Hemoglobin HbA (Homo sapiens); test: Binding affinity to hemoglobin in whole blood (unknown origin) at 2 mM incubated for 2 hrs relative to control; format: tissue-based; outline: as §2
[11] = biological target: T1, Hemoglobin HbA (Homo sapiens); test: Binding affinity to hemoglobin in whole blood (unknown origin) at 2 mM incubated for 8 hrs; format: tissue-based; outline: as §1
[12] = Acute toxicity in Swiss albino mouse assessed as mortality at 2000 mg/kg, po via gavage measured after 24 hrs by OECD 423 guideline based method; format: organism-based; details: in vivo
Outline: (§4)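 Male and female Swiss albino mice (22–27 g, 8–10 weeks) were held at about 23 °C on a 12 h light/dark cycle with free food and water. Dosing was a single oral gavage of a 10% suspension in water with 0.5% Tween 80. Groups of n = 3 received 2000 mg/kg (days 1 and 2) or 5000 mg/kg (day 3). Toxic signs and mortality were watched for 24 h.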

[13] = Acute toxicity in Swiss albino mouse assessed as mortality at 5000 mg/kg, po via gavage measured after 24 hrs by OECD 423 guideline based method; format: organism-based; details: in vivo; outline: as §4

T1 sequence (P68871 2-147 partner limits assumed): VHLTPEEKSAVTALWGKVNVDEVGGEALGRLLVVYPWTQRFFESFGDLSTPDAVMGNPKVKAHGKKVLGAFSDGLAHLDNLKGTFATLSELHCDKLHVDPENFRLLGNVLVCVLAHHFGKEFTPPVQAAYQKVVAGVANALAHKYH
T1 sequence (P69905 2-142 limits assumed): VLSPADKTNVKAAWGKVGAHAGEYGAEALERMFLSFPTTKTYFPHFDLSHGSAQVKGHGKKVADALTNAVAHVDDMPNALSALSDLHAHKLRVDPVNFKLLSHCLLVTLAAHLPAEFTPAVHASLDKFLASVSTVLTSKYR

| SMILES | Activity [1] | Activity [2] [%] | Activity [3] [%] | Activity [4] | Activity [5] [%] | Activity [6] [%] | Activity [7] [%] | Activity [9] [%] | Activity [10] [%] | Activity [11] | Activity [8] [%] | Activity [12] | Activity [13] |
| --- | --- | --- | --- | --- | --- | --- | --- | --- | --- | --- | --- | --- | --- |
| O=C(/C=C/c1ncc[nH]1)c1ccccc1 | Active | 7 | 19.6 | Active | 21 | 80.4 | 10 | 79 | 11.3 | – | 7 | – | – |
| COc1ccc(C(=O)/C=C/c2ncc[nH]2)cc1 | Active | 8.2 | 77 | Active | 37 | 23 | 11 | 63 | 11.8 | – | 9 | Non-Toxic | Toxic |
| O=C(/C=C/c1ncc[nH]1)c1ccc(OC2CCCCO2)cc1 (configuration not stated) | Active | 9.9 | 54.9 | Active | – | 45.1 | – | – | 15.2 | – | 7 | – | – |

Second part, led by results:

| Activity [1] | Activity [2] [%] | Activity [3] [%] | Activity [4] | Activity [5] [%] | Activity [6] [%] | Activity [7] [%] | Activity [9] [%] | Activity [10] [%] | Activity [11] | SMILES | Activity [8] [%] | Activity [12] | Activity [13] |
| --- | --- | --- | --- | --- | --- | --- | --- | --- | --- | --- | --- | --- | --- |
| – | 6.5 | 53.7 | Active | 20 | 46.3 | 9 | 80 | 6.5 | Active | COc1ccc(C(=O)/C=C/c2ncc[nH]2)cc1OC | 5 | – | – |
| – | 1.9 | – | Active | 30 | – | 11 | 70 | 4.5 | Active | O=C(O)CCCOc1ccc(C(=O)/C=C/c2ncc[nH]2)cc1Cl | 2 | – | – |
